Bioassay records from PubChem BioAssay.
Fibroblast inh: antiproliferative effect on LL 47 fibroblasts – human, LL 47 cells, CellTiter-Glo luminescence, primary screen | LL 47 human lung fibroblast viability, ATP luminescence; stronger effect = lower value | viability, % at 10 µM | 85,000 compounds, 1.1% hits | AID 719, 2007;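 active = viability at or below 50% in the single dose screen; inactive = viability above 50%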;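 also: compound exposure lasted 72 h before the ATP readout; 100% = median luminescence of untreated cell-only wells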
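Benchmarks: Cell-only wells, no compound | Test system: LL 47 human lung fibroblasts, passage 12 or lower | Input: 1,150 cells/well | Measured by: CellTiter-Glo luminescence measuring cellular ATP | Medium: IMEM, 15% FBS supplement | Schedule: Overnight attachment after seeding, then 72 h compound exposure at 37 °C | Doses: Compound addition at 0.1% DMSO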
H69AR inhibit: proliferation blockers of H69AR lung cancer cells, primary screen, cell-based, human, 86K library; H69AR lung tumor viability, ATP luminescence, 72 h; stronger effect = lower value; viability, % at 10 µM; 85,000 compounds, 6% hits; AID 598, 2007;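 active = viability at or below 40%; inactive = viability above 40%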;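 also: multidrug resistant small cell line overexpressing MRP-1 efflux transporter; 100% = mean luminescence of untreated control wells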
HCT116 bCat-KO: primary screen for growth suppressors in beta-catenin knockout HCT116 cells (colon tumor, human); HCT116 beta-catenin knockout viability, CellTiter-Glo, 60 h; stronger effect = lower value; viability, % at 10 µM; 140,000 compounds, 1.5% hits;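 active = viability at or under a set limit, the compound median less 4 SD, cut at about 6% in these data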;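 also: 0% = Hyamine 1622 control at 20 µM and 100% = untreated cell control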
HUVEC inhibit: inhibitors of HUVEC proliferation, primary screen, cell-based, 384-well | 86,000 compounds, 1.1% hits | CellTiter-Glo luminescence, 72 h; stronger effect = lower value | viability, % at 10 µM (by protocol) | AID 648, 2007;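 active = viability at or below 30%; inactive = viability above 30%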;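 also: 100% = median luminescence of DMSO-only cell control wells on each plate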
PTEN del growth: growth suppression of PTEN-null HCT116, primary screen, cell-based, CellTiter-Glo; HCT116 PTEN-null viability, 60 h; stronger effect = lower value; viability, % at 10 µM; 140,000 compounds, 1.2% hits; AID 827, 2007;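 active = viability at or below a set limit, 4 SD under the median of all tested compounds, cut at about 3.7% in these data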;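 also: PTEN knockout HCT116 line with beta catenin targeted HCT116 as companion control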
Phagocytosis inh: inhibitors of macrophage phagocytosis, primary screen, imaging, J774A.1 cells, IgG beads | 110,000 compounds, 0.07% hits | inhibition, % at 5 µM | J774A.1 macrophage IgG-bead phagocytosis;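 active = inhibition above the mean of the plate negative controls plus 5 SD, cut at about 13% in these data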;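 also: phagocytic index as fraction of beads internalized from green versus red external bead signal; plate controls were DMSO negative control for no effect and cytochalasin-D positive control for full effect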
* marks the source's active call; other numbers are inactive results; x = not tested or not shown. The full list was thinned out, with hits kept by preference.

SMILES	Fibroblast inh	H69AR inhibit	HCT116 bCat-KO	HUVEC inhibit	PTEN del growth	Phagocytosis inh
FC(F)(F)c1cc(-c2ccco2)nc(N2CCN(Cc3ccccc3)CC2)n1	x	x	86	x	83	x
CCC1CCCCN1S(=O)(=O)c1ccc(C(=O)Nc2nnc(-c3ccccc3Cl)o2)cc1 (centres undefined)	64	20*	16	57	16	x
CC(C)(C)n1ncc2c(=O)n(CC(=O)NCc3ccccc3)cnc21	80	24*	36	58	32	x
Cc1nn(CC(O)Cn2c3c(c4ccccc42)CCN(C)C3=O)c(C)c1Br (centres undefined)	98	38*	79	83	69	-1
O=C(CNc1ccc2ccccc2c1)N/N=C/c1cc2ccccc2nc1Cl	x	x	66	x	70	x
CCOc1cc(/C=C\[N+](=O)[O-])ccc1OCC(=O)Nc1ccccc1C	x	x	2.1*	x	1.9*	2
COCCn1c(SCC(=O)c2ccc(F)cc2)nnc1C(C)C	97	105	85	98	84	-2
CCOC(=O)c1cn(-c2nc(-c3ccc(Cl)c(Cl)c3)cs2)c2c(F)c(N3CCOCC3)c(F)cc2c1=O	x	x	1.7*	x	1.2*	-5
Clc1ccccc1-c1nnc2sc(-c3ccc4c(c3)OCO4)nn12	92	23*	89	50	65	-4
CCCCC(CCCC)=N/N=C/c1c(O)n(CC)c2cc(C3=NNC(=O)CC3)ccc12	78	33*	39	100	31	x
CCOC(=O)c1cn(-c2ccc(F)c(F)c2F)c2c(F)c(F)c(F)cc2c1=O	x	x	69	x	72	-1
COc1ccc(C(=O)/C=C(\N)C(F)(F)F)c(O)c1	x	74	98	85	97	0
COc1ccccc1-n1cnc2cc(NS(=O)(=O)c3ccc(Br)cc3)ccc21	94	73	87	74	83	-2
CCOC(=O)c1sc(NC(=O)CSc2nccc(C)n2)c(C#N)c1C	95	7.2*	11	89	5	0
COc1ccc(OCC(=O)N2CCN(C(=O)COc3ccc(Br)cc3)CC2)cc1	100	28*	85	82	81	-1
CN(C)CCNc1oc(COc2ccc(-c3ccccc3)cc2)nc1C#N	45*	15*	88	40	75	0
C/C(Cl)=C/Cn1c(N2CCCC2)nc2c1c(=O)n(C)c(=O)n2C	86	33*	86	92	91	-1
O=C1c2ccccc2NC(c2cccnc2)N1c1ccccc1F (centres undefined)	x	x	92	x	98	-1
Cc1ccccc1C(=O)N1CCN(c2ncnc3c2cnn3-c2ccccc2)CC1	97	42	24	97	28	-2
C/C(=N\O)c1ccc2c3ccccc3n(C)c2c1	96	95	84	24*	88	-3
CCN1C(=O)C(Cc2nc3ccccc3c(=O)n2C)c2ccccc21 (centres undefined)	96	50	91	85	90	1
Fc1cccc2sc(Nc3nc4cc5c(cc4s3)OCO5)nc12	x	x	66	x	66	-3
O=C(N/N=C/c1cn(-c2ccccc2)nc1-c1cccs1)c1ccccc1F	x	x	38	x	41	-2
Cc1ccc(-n2c(SCC(=O)Nc3nccs3)nc3c(c2=O)SCC3)cc1	27*	67	92	98	108	-2
O=C(OCC#CCSc1nnc(-c2ccc([N+](=O)[O-])cc2)o1)c1cccs1	98	37*	79	91	89	3
SMILES	Fibroblast inh	H69AR inhibit	HCT116 bCat-KO	HUVEC inhibit	PTEN del growth	Phagocytosis inh
CCN1CCN(C(=O)C2CCN(Cc3nc(-c4ccc(Cl)cc4)oc3C)CC2)CC1	88	106	x	82	x	x
O=C(CSc1nnc(SCc2cccc3ccccc23)s1)N/N=C/C=C/c1ccccc1[N+](=O)[O-]	x	x	90	x	91	3
CSc1nc(C)c2c(n1)N(c1ccc(C(C)C)cc1)CC2	x	x	72	x	67	x
O=C1c2ccccc2C(=O)N1CCCN1CCN(CCCN2C(=O)c3ccccc3C2=O)CC1	106	91	x	109	x	x
O=C(CN1CCCCC1)NCCNc1ccc(C(F)(F)F)cc1[N+](=O)[O-]	x	x	97	x	101	-2
C=C(c1ccc(OC)cc1)c1ccc(OC)cc1	95	32*	71	83	75	0
COc1ccc(C(N)=O)cc1N	x	x	94	x	104	-1
O=C(CSCc1ccccc1)Nc1nccs1	101	102	86	96	90	0
CC(C)(C)C(=O)NC(=S)Nc1ccc(F)cc1	x	x	96	x	99	-1
COc1cccc2c1C(=O)c1c(O)c3c(c(O)c1C2=O)C[C@@](O)(C(=O)CO)C[C@@H]3O[C@H]1C[C@H](N)[C@H](O)[C@H](C)O1	x	x	4.1*	x	4	x
Brc1ccccc1-c1nnc2sc(-c3ccc4c(c3)OCCO4)nn12	87	17*	34	72	34	-1
CCN(CCNC(=O)C1CCN(Cc2nc(-c3cccc(Cl)c3)oc2C)CC1)c1ccccc1	43*	3.0*	1.3*	5.4*	1.5*	-1
CCNc1nc(NC(C)C)nc(N(C#N)Cc2ccccc2)n1	69	95	115	100	104	4
CCOC(=O)c1c(NC(=O)COc2ncnc3sccc23)sc2c1CCC2	81	55	84	20*	90	0
COc1ccc(Nc2cc(C(=O)NCc3ccco3)c3ccccc3n2)c(OC)c1	x	x	86	x	95	-10
Cc1nnc(SCC(=O)NC2CCCCC2)n(N)c1=O	x	x	94	x	103	-1
COc1ccc2c(c1)CCc1c(C(=O)N3CC4(C)CC3CC(C)(C)C4)noc1-2 (centres undefined)	96	35*	71	86	76	x
O=C(C#Cc1ccccc1)c1ccc([N+](=O)[O-])cc1	20*	1.1*	7	47	4	-1
CC[n+]1c(/C=C/c2ccc(N(C)C)cc2)ccc2ccccc21	x	x	3.4*	x	2.1*	-1
Cc1ccc(-n2c(-c3ccc(Br)cc3)c[n+]3c2CCc2ccc4cccnc4c2-3)cc1	21*	2.8*	1.5*	14*	0.8*	x
COc1ccc(-c2nnn(CC(=O)Nc3sc4c(c3C#N)CCCC4)n2)cc1	108	6.8*	91	108	93	1
CCCOc1ccc(C(=O)Nc2ccc(Cl)cn2)cc1	94	90	80	95	77	-1
COc1ccc(N2CCN(C(=O)CC34CC5CC(CC(C5)C3)C4)CC2)c([N+](=O)[O-])c1	x	x	65	x	74	-1
COc1cccc(C(=O)Nc2cccc(NC(C)=O)c2)c1	x	33*	78	94	75	0
